Calls of active or inactive are those of the source.
Columns and labels:
P388 [1] = assay: The average percentage increase in the lifespan of P388 leukemic mice, when compound was administered intraperitoneally; NA is Not Active.; type: functional, cell-based; settings: Mus musculus
In short: (§1)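 10⁶ P388 leukemia cells injected intraperitoneally. Drug given intraperitoneally as the sodium salt in 0.2 mL water on days 1, 5 and 9; optimal dose is in mg/kg per day. ILS is the mean percent increase in lifespan over untreated tumor-bearing controls, with ≥20% considered significant. NA means no activity at any dose up to toxic levels.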

[2] = Activity against colon adenocarcinoma C38 tumor in mice, after intraperitoneal administration at optimal dose and value ranges from 50 -90 %; type: functional, Mus musculus
In short: (§2)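 Colon 38 fragments implanted subcutaneously and grown to 4–8 mm diameter. Single intraperitoneal dose of the sodium salt in 0.2 mL water, escalated at 1.5-fold intervals up to 750 mg/kg or the toxic limit, with at least three mice per dose. Optimal dose is the highest dose with no acute deaths within 24 h. Tumors excised at 24 h, fixed in formalin and stained with H&E. Sections scored against controls: + = 50–90% hemorrhagic necrosis, ++ = >90%.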

P388 [3] = assay: Optimal dose that inhibits growth of 10e6 P388 leukemic cells in mice, after intraperitoneal administration of the compound; type: functional, Mus musculus; in short: as §1
[4] = Inhibition of colon adenocarcinoma C38 tumor growth in mice, intraperitoneal administration; type: functional, Mus musculus; in short: as §2
[5] = Activity against colon adenocarcinoma C38 tumor in mice, after intraperitoneal administration at optimal dose; type: functional, Mus musculus; in short: as §2
P388 [6] = assay: Inhibition of 10e6 P388 leukemic cells in mice, intraperitoneal administration; type: functional, Mus musculus; in short: as §1
[7] = Ability of compound (220 mg/kg, q7dx2) to inhibit growth of Sc colon 38 tumor cells in mice; type: functional, Mus musculus
In short: (§3)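 Mice carrying palpable subcutaneous colon 38 tumors, randomized in groups of five. Drug given intraperitoneally in aqueous solution, either as a single dose or as two equal doses 7 days apart. Major and minor tumor axes measured twice weekly from the start of treatment. Volume taken as 0.52x²y. Growth delay in days is relative to untreated controls.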

P388 [8] = assay: The average percentage increase in the lifespan of P388 leukemic mice, when compound was administered intraperitoneally; NA means not active; type: functional, cell-based; settings: Mus musculus; in short: as §1
P388 [9] = assay: The average percentage increase in the lifespan of P388 leukemic mice, when compound was administered intraperitoneally; NA is Not active; type: functional, cell-based; settings: Mus musculus; in short: as §1
[10] = Activity against colon adenocarcinoma C38 tumor in mice, after intraperitoneal administration at optimal dose.; type: functional, Mus musculus; in short: as §2
P388 [11] = assay: The average percentage increase in the lifespan of P388 leukemic mice, when compound was administered intraperitoneally; type: functional, Mus musculus
In short: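 Mice received 10⁶ P388 leukemia cells ip. Drug was given ip as the sodium salt in 0.2 mL water on days 1, 5 and 9, with doses in mg/kg/day up to toxic levels. ILS is the average percentage increase in lifespan over untreated tumor-bearing controls, and values of ≥20% were taken as significant.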

[12] = Ability of compound (100 mg/kg, single dose) to inhibit growth of Sc colon 38 tumor cells in mice; type: functional, Mus musculus; in short: as §3
[13] = Ability of compound (45 mg/kg, q7dx2) to inhibit growth of Sc colon 38 tumor cells in mice; type: functional, Mus musculus; in short: as §3
[14] = Ability of compound (65 mg/kg, q4dx3) to inhibit growth of Sc colon 38 tumor cells in mice; type: functional, Mus musculus
In short: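 Subcutaneously implanted colon 38 fragments were grown to 4–8 mm diameter. Mice with palpable tumors were randomized in groups of five and dosed ip with drug in aqueous solution; q4d×3 means three equal doses 4 days apart. Major and minor tumor axes were measured twice weekly from the start of treatment. Volume was calculated as 0.52x²y, and growth delay in days was derived against untreated controls.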

P388 [15] = assay: The average percentage increase in the lifespan of P388 leukemic mice, when compound was administered intraperitoneally; NA means not active.; type: functional, cell-based; settings: Mus musculus; in short: as §1
[16] = Ability of compound (330 mg/kg, single dose) to inhibit growth of Sc colon 38 tumor cells in mice; type: functional, Mus musculus; in short: as §3

| Structure (SMILES) | ILS (P388 [1]) | Activity [2] | Optimal dose [4] | Activity [5] | Optimal dose (P388 [6]) | other results |
| --- | --- | --- | --- | --- | --- | --- |
| Cc1ccc(CC(=O)O)c2oc3ccccc3c(=O)c12 | No activity | 50% | 150 mg/kg |  |  | Optimal dose (P388 [3]): 100 mg/kg |
| COc1ccc(CC(=O)O)c2oc3ccccc3c(=O)c12 |  |  | 500 mg/kg | <50% |  |  |
| COc1ccc2oc3c(CC(=O)O)cccc3c(=O)c2c1 | No activity | 50% | 500 mg/kg |  | 150 mg/kg |  |
| O=C(O)Cc1cccc2c(=O)c3ccccc3oc12 |  |  | 220 mg/kg | >90% | 150 mg/kg | Growth delay [7]: 11 days; ILS (P388 [8]): inactive |
| O=C(O)Cc1cccc2c(=O)c3cccc([N+](=O)[O-])c3oc12 |  |  | 220 mg/kg |  | 150 mg/kg | ILS (P388 [9]): inactive |
| O=C(O)Cc1c(Cl)ccc2c(=O)c3ccccc3oc12 | No activity |  | 500 mg/kg |  | 150 mg/kg | Activity [10]: >90% |
| O=C(O)Cc1cccc2c(=O)c3cccc(Cl)c3oc12 |  |  | 150 mg/kg | >90% | 65 mg/kg | ILS (P388 [11]): 34%; Growth delay [12]: 5.2 days |
| Cc1cccc2c(=O)c3cccc(CC(=O)O)c3oc12 |  |  | 45 mg/kg | >90% | 30 mg/kg | ILS (P388 [11]): 27%; Growth delay [13]: 13 days |
| O=c1[nH]cc(F)c(=O)[nH]1 [FLUOROURACIL] |  |  |  |  |  | Growth delay [14]: 12.5 days |
| O=C(O)Cc1cccc2c(=O)c3ccc(O)cc3oc12 | No activity | 50% | 750 mg/kg |  | 225 mg/kg |  |
| O=C(O)Cc1cccc2c(=O)c3cccc(O)c3oc12 |  |  | 750 mg/kg | <50% | 150 mg/kg | ILS (P388 [15]): No activity |
| O=C(O)Cc1cc(Cl)cc2c(=O)c3ccccc3oc12 | No activity | 50% | 330 mg/kg |  | 150 mg/kg |  |
| COc1ccc2c(=O)c3cccc(CC(=O)O)c3oc2c1 |  | 50% | 150 mg/kg |  | 65 mg/kg | ILS (P388 [11]): 28%; Growth delay [12]: 0 days |
| COc1cc(CC(=O)O)c2oc3ccccc3c(=O)c2c1 | No activity | 50% | 750 mg/kg |  | 225 mg/kg |  |
| O=C(O)Cc1ccc2c(=O)c3ccccc3oc2c1 | No activity |  | 500 mg/kg | <50% | 225 mg/kg |  |
| COc1ccc2c(=O)c3ccccc3oc2c1CC(=O)O | No activity |  | 220 mg/kg | <50% | 220 mg/kg |  |
| O=C(O)Cc1ccc(O)c2c(=O)c3ccccc3oc12 |  |  | 750 mg/kg | <50% |  |  |

| Structure (SMILES) | ILS (P388 [1]) | Activity [2] | Optimal dose [4] | Activity [5] | Optimal dose (P388 [6]) | other results |
| --- | --- | --- | --- | --- | --- | --- |
| Cc1ccc2oc3c(CC(=O)O)cccc3c(=O)c2c1 | No activity | 50% | 500 mg/kg |  | 500 mg/kg |  |
| O=C(O)Cc1c(O)ccc2c(=O)c3ccccc3oc12 | No activity |  | 500 mg/kg | <50% | 500 mg/kg |  |
| COc1cccc2c(=O)c3cccc(CC(=O)O)c3oc12 |  | 50% | 150 mg/kg |  | 150 mg/kg | ILS (P388 [11]): 42% |
| O=C(O)Cc1cccc2c(=O)c3cc(O)ccc3oc12 |  |  | 750 mg/kg | <50% |  |  |
| COc1cccc2oc3c(CC(=O)O)cccc3c(=O)c12 | No activity |  | 750 mg/kg | <50% | 330 mg/kg |  |
| Cc1ccc2c(=O)c3ccccc3oc2c1CC(=O)O |  | 50% | 150 mg/kg |  | 100 mg/kg | ILS (P388 [11]): 26% |
| O=C(O)Cc1cccc2oc3ccccc3c(=O)c12 | No activity |  | 500 mg/kg | <50% | 500 mg/kg |  |
| O=C(O)Cc1cccc2c(=O)c3c(Cl)cccc3oc12 | No activity | 50% | 750 mg/kg |  | 330 mg/kg |  |
| O=C(O)Cc1cccc2c(=O)c3cc(Cl)ccc3oc12 | No activity | 50% | 500 mg/kg |  | 150 mg/kg |  |
| O=C(O)Cc1ccc(Cl)c2c(=O)c3ccccc3oc12 | No activity |  | 330 mg/kg | >90% | 220 mg/kg |  |
| O=C(O)Cc1cccc2c(=O)c3cc([N+](=O)[O-])ccc3oc12 |  |  | 500 mg/kg | <50% | 225 mg/kg | ILS (P388 [9]): inactive |
| O=C(O)Cc1cc(O)cc2c(=O)c3ccccc3oc12 |  |  | 750 mg/kg | <50% |  |  |
| O=C(O)Cc1cccc2c(=O)c3ccc(Cl)cc3oc12 | No activity | 50% | 150 mg/kg |  | 65 mg/kg |  |
| Cc1ccc2c(=O)c3cccc(CC(=O)O)c3oc2c1 |  | 50% | 220 mg/kg |  | 100 mg/kg | ILS (P388 [11]): 24% |
| O=C(O)Cc1cccc2c(=O)cc(-c3ccccc3)oc12 [MITOFLAXONE] | No activity |  | 330 mg/kg | >90% | 150 mg/kg | Growth delay [16]: 17 days |
| Cc1cc(CC(=O)O)c2oc3ccccc3c(=O)c2c1 | No activity | 50% | 500 mg/kg |  | 330 mg/kg |  |
| Cc1cccc2oc3c(CC(=O)O)cccc3c(=O)c12 | No activity |  | 330 mg/kg | <50% | 150 mg/kg |  |
